Calls of active or inactive are those of the source. The calls are words filed in the database; no cut-off is given here.
Assays:
[1] = Inhibition of Bacillus subtilis Sfp-PPTase using rhodamine-CoA/BHQ-2-YbbR as substrate preincubated for 15 mins followed by substrate addition by HTS assay
HepG2 = assay: Cytotoxicity against human HepG2 cells assessed as cellular ATP content after 48 hrs by CellTiter-Glo assay; assay type: cell-based; conditions: HepG2, 48 h
In short: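 HepG2 cells exposed to compound; viability read as cellular ATP by luciferase-coupled CellTiter-Glo.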

Bacillus subtilis [2] = assay: Antibacterial activity against Bacillus subtilis HM489 assessed as cellular ATP content after 5 hrs by BacTiter-Glo assay; assay type: functional, organism-based; conditions: HM489, 5 h
[3] = Inhibition of Bacillus subtilis AcpS-PPTase using rhodamine-CoA/BHQ-2-YbbR as substrate preincubated for 15 mins followed by substrate addition by HTS assay
In short: (§1)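 AcpS-PPTase at 100 nM final in 50 mM HEPES-Na pH 7.6, 10 mM MgCl2, 0.01% Nonidet P-40, 0.01% BSA; compound preincubated 15 min at room temperature, then rhodamine-CoA (5 μM final) and BHQ-2-YbbR (12.5 μM final) added. Fluorescence read (525 ex/598 em) at start and after 60 min; difference gives rate.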

[4] = biological target: T1, L-aminoadipate-semialdehyde dehydrogenase-phosphopantetheinyl transferase (Homo sapiens) (UniProt Q9NRN7); assay: Inhibition of human PPTase up to 125 uM by gel-based fluorescence assay
T1 sequence (whole entry): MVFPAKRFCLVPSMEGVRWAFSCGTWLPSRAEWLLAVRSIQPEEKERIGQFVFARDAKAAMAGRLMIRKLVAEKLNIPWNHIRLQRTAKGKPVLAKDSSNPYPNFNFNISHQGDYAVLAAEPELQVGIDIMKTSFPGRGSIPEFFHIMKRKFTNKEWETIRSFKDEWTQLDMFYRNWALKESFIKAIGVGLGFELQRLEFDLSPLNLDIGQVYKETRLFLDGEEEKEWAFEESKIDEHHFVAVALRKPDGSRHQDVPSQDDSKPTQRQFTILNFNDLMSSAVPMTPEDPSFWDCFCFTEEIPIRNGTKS

Bacillus subtilis [5] = assay: Antibacterial activity against Bacillus subtilis 168 assessed as disruption of cell membrane integrity at 10 times MIC after 15 mins by Syto9/propidium iodide staining-based BacLight LIVE/DEAD microscopic analysis; assay type: functional, organism-based; conditions: subsp. subtilis str. 168
Bacillus subtilis [6] = assay: Antibacterial activity against Bacillus subtilis 168 assessed as growth inhibition after 16 to 20 hrs by resazurin dye-based assay; assay type: functional; conditions: subsp. subtilis str. 168
In short: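 Broth microdilution. Test article from 1 μL DMSO in 50 μL cation-adjusted Mueller Hinton II (bacteria) or RPMI 1640 (fungi), plus ~1×10^3 cfu inoculum in the same medium. Incubated 16–20 h at 30–37 °C (48 h for fungi). MIC scored visually as the first well without growth; resazurin added for imaging.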

Staphylococcus aureus = assay: Antibacterial activity against Staphylococcus aureus BK2395 in Swiss Webster mouse septicemia model assessed as increase in survival at 50 mg/kg, ip administered 4 to 48 hrs measured 3 times daily for 14 days; assay type: functional, organism-based; design: dose 50 mg/kg
[7] = Inhibition of AcpS-PPTase (unknown origin); in short: as §1
Bacillus subtilis [8] = assay: Inhibition of Bacillus subtilis Sfp-PPTase
In short: (§2)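 qHTS fluorescence assay in 50 mM HEPES-Na pH 7.6, 10 mM MgCl2, 0.01% NP-40, 0.01% BSA. Final enzyme 15 nM Sfp or 100 nM AcpS. Enzyme preincubated with compound 15 min at room temperature, then rhodamine-CoA 5 μM and BHQ-2-YbbR 12.5 μM (final) added. Fluorescence (525 ex/598 em) read at start and after 30 min (Sfp) or 60 min (AcpS); the difference gives the rate. Eight concentrations from 3.6 nM to 114 μM, run in triplicate.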

Bacillus subtilis [9] = assay: Inhibition of Bacillus subtilis Sfp-PPTase using CoA/apo-ACP as substrate preincubated for 10 mins followed by substrate addition measured after 30 mins by PAGE analysis
In short: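 Compound in DMSO added to Sfp at 26.6 nM (in a 1.33× enzyme solution) in HEPES-Na pH 7.6 with MgCl2, NP-40 and BSA, and held 10 min. Reaction started with rhodamine-CoA and apo-actinorhodin-ACP, each 50 μM in a 4× substrate solution. After 30 min at room temperature, quenched with urea/EDTA and resolved by native 20% PAGE.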

[10] = Non-competitive inhibition of Bacillus subtilis Sfp-PPTase using CoA/ActACP as substrate preincubated for 10 mins followed by substrate addition measured after 30 mins by HPLC analysis
Bacillus subtilis [11] = assay: Inhibition of Bacillus subtilis AcpS-PPTase; in short: as §2
Bacillus subtilis [12] = assay: Reversible inhibition of Bacillus subtilis Sfp-PPTase using rhodamine-CoA/FITC-YbbR as substrate assessed as residual enzyme activity at IC90 preincubated for 30 mins followed by 100 fold dilution and addition of substrate by fluorescence assay
Liver microsome = assay: Drug metabolism in human liver microsomes assessed as GSH adduct formation at 50 uM after 60 mins by LC-MS/MS analysis in presence of NADPH; assay type: ADME; conditions: 1 h

Compound | IC50 [1] | also measured
COc1cc(OC)cc(N2CCN(C(=S)Nc3cc(C)cc(C)n3)CC2)c1 | 2 µM | 
COC(=O)c1ccnc(NC(=S)N2CCN(c3cccc(C(F)(F)F)c3)CC2)c1 | 11.5 µM | 
FC(F)(F)c1cccc(N2CCN(C(=S)Nc3ccncc3)CC2)c1 | ≥ 114 µM | 
FC(F)(F)c1cccc(N2CCN(C(=S)Nc3ccc4ccccc4n3)CC2)c1 | 1.5 µM | 
Cc1cc(C)nc(NC(=S)N2CCN(c3cccc(C(F)(F)F)c3)CC2)c1 | 0.51 µM | 
Cc1ccnc(NC(=S)N2CCN(c3ccccc3C(F)(F)F)CC2)c1 | 0.61 µM | IC50 (HepG2): ≥ 114 µM; IC50 (Bacillus subtilis [2]): 9.4 µM; IC50 [3]: 10.2 µM
C/N=c1\nc(-c2ccccc2)n(-c2ccccc2)s1 |  | inhibition [4]: Active
Cc1cc(C)nc(NC(=S)N2CCN(c3cc(C#N)cc(C#N)c3)CC2)c1 | 0.65 µM | 
Cc1ccnc(NC(=S)N2CCN(c3cccc(C(F)(F)F)c3)C[C@@H]2C)c1 | 11.5 µM | 
Cc1ccnc(NC(=O)N2CCN(c3cccc(C(F)(F)F)c3)CC2)c1 | ≥ 114 µM | IC50 (HepG2): 7 µM; IC50 (Bacillus subtilis [2]): ≥ 114 µM; IC50 [3]: ≥ 114 µM
Cc1ccnc(NC(=S)N2CCCN(c3cccc(C(F)(F)F)c3)CC2)c1 | 1.6 µM | 
Cetyltrimethylammonium bromide |  | Activity (Bacillus subtilis [5]): Active; growth inhibition (GI) (Bacillus subtilis [6]): Active
Cc1cc(C)cc(N2CCN(C(=S)Nc3cc(C)cc(C)n3)CC2)c1 | 1.6 µM | 
Cc1ccnc(NC(=S)N2CCN(c3cccc(C(F)(F)F)c3)C2)c1 | 0.81 µM | 
Cc1ccnc(NC(=S)N2CCN(c3ccc(C(F)(F)F)cc3)CC2)c1 | 1 µM | 
Cc1ccnc(NC(=N)N2CCN(c3cccc(C(F)(F)F)c3)CC2)c1 | ≥ 114 µM | 
Cc1cc(C)nc(NC(=C(C#N)C#N)N2CCN(c3cccc(C(F)(F)F)c3)CC2)c1 | ≥ 114 µM | 
Cc1cccc(NC(=S)N2CCN(c3cccc(C(F)(F)F)c3)CC2)c1 | ≥ 114 µM | 
CN[C@H](CC(C)C)C(=O)N[C@H]1C(=O)N[C@@H](CC(N)=O)C(=O)N[C@H]2C(=O)N[C@H]3C(=O)N[C@H](C(=O)N[C@H](C(=O)O)c4cc(O)cc(O)c4-c4cc3ccc4O)[C@H](O)c3ccc(c(Cl)c3)Oc3cc2cc(c3O[C@@H]2O[C@H](CO)[C@@H](O)[C@H](O)[C@H]2O[C@H]2C[C@](C)(N)[C@H](O)[C@H](C)O2)Oc2ccc(cc2Cl)[C@H]1O |  | Activity (Staphylococcus aureus): Active
Cc1cc(C)nc(NC(=S)N2CCNCC2)c1 | 14.5 µM | 

Compound | IC50 [1] | also measured
Cc1cc(C)nc(NC(=S)N2CCN(Cc3cccc(C(F)(F)F)c3)CC2)c1 | 11.5 µM | 
O=C(N[C@H](CO)[C@H](O)c1ccc([N+](=O)[O-])cc1)C(Cl)Cl |  | Activity (Bacillus subtilis [5]): inactive; growth inhibition (GI) (Bacillus subtilis [6]): Active
COc1cccc(NC(=S)N2CCN(c3cccc(C(F)(F)F)c3)CC2)n1 | 1.5 µM | 
Cc1ccnc(CC(=S)N2CCN(c3cccc(C(F)(F)F)c3)CC2)c1 | 5.76 µM | 
Cc1cc(C)nc(NC(=S)N2CCN(c3ccc(Cl)cc3Cl)CC2)c1 | 1 µM | 
Cc1ccnc(NC(=S)NCCN(C)c2cccc(C(F)(F)F)c2)c1 | ≥ 114 µM | 
FC(F)(F)c1cccc(N2CCN(C(=S)Nc3cc(C(F)(F)F)ccn3)CC2)c1 | ≥ 114 µM | 
Cc1cc(C)nc(NC(=S)N2CCN(S(=O)(=O)c3cccc(C(F)(F)F)c3)CC2)c1 | 0.81 µM | 
Cc1cc(C)nc(NC(=S)N2CCN(c3cccc(Cl)c3Cl)CC2)c1 | 1.6 µM | 
Cc1cc(C)nc(NC(=S)N2CCN(c3ccc(C(F)(F)F)cn3)CC2)c1 |  | IC50 (HepG2): 15.8 µM; IC50 (Bacillus subtilis [2]): 13.2 µM; IC50 [3]: 16.2 µM
COc1ccnc(NC(=S)N2CCN(c3cccc(C(F)(F)F)c3)CC2)c1 | 1.2 µM | 
Cc1cc(C)nc(NC(=S)N2CCN(c3ccc(Cl)c(Cl)c3)CC2)c1 | 0.91 µM | 
Cc1cc(C)nc(NC(=S)N2CCN(c3cc(F)cc(F)c3)CC2)c1 | 1.3 µM | 
Cc1cc(C)nc(NC(=S)N2CCN(c3cc(C(F)(F)F)cc(C(F)(F)F)c3)CC2)c1 | 0.51 µM | 
Cc1cc(C)nc(NC(=S)N2CCN(c3cc(Cl)cc(Cl)c3)CC2)c1 | 0.85 µM | 
Cc1cc(C)nc(NC(=S)N2CCN(c3cccc(C#N)c3)CC2)c1 | 1.6 µM | 
Cc1ccnc(NC(=S)NC2CN(c3cccc(C(F)(F)F)c3)C2)c1 | ≥ 114 µM | 
Cc1ccnc(NC(=S)N2CCN(c3cccc(N(C)C)c3)CC2)c1 | 5.8 µM | 
Nc1ncnc2c1ncn2[C@@H]1O[C@H](COP(=O)(O)O)[C@@H](OP(=O)(O)O)[C@H]1O |  | inhibition [4]: Active
Cc1cc(C)nc(Nc2nnc(N3CCN(c4cccc(C(F)(F)F)c4)CC3)s2)c1 | ≥ 114 µM | 

Compound | IC50 [1] | also measured
FC(F)(F)c1cccc(N2CCN(C(=S)Nc3ccc4cccnc4n3)CC2)c1 | 1 µM | 
Cc1ccnc(NC(=S)Nc2cccc(C(F)(F)F)c2)c1 | 22.9 µM | 
Cc1cc(C)nc(NC(=S)N2CCN(c3ccc(Cl)c(Cl)c3Cl)CC2)c1 | 0.73 µM | 
Cc1cc(C)nc(NC(=S)N2CCN(c3cc(Cl)c(Cl)c(Cl)c3)CC2)c1 | 0.29 µM | 
CSC(Cc1ccc(Cl)cc1)C(=O)Nc1ccc(Cl)cc1C(=O)O (configuration not stated) |  | IC50 [7]: 1.4 µM
Cc1ccnc(NC(=S)N2CCN(c3cccc(C(F)(F)F)c3)CC2)c1 | 0.78 µM | IC50 (HepG2): 14 µM; IC50 (Bacillus subtilis [2]): 9.8 µM; inhibition (Bacillus subtilis [8]): Active; inhibition (Bacillus subtilis [9]): Dose-dependent effect; IC50 [10]: 0.3 µM; inhibition (Bacillus subtilis [11]): Active; IC50 [3]: 4.6 µM; inhibition (Bacillus subtilis [12]): Active
Cc1cc(C)nc(NC(=S)N2CCN(c3ncc(C(F)(F)F)cc3Cl)CC2)c1 | 0.86 µM | IC50 (HepG2): 30 µM; IC50 (Bacillus subtilis [2]): 36.2 µM; IC50 [3]: 18.6 µM
Cc1ccnc(C(=S)N2CCN(c3cccc(C(F)(F)F)c3)CC2)c1 | ≥ 114 µM | 
Cc1ccnc(NC(=S)N2CCN(C)CC2)c1 | 6.5 µM | 
Cc1cc(C)nc(NC(=S)N2CCN(c3cccc(S(C)(=O)=O)c3)CC2)c1 | 2.9 µM | 
Cc1cc(C)nc(NC(=S)N2CCN(c3ccc(Cl)cc3C(F)(F)F)CC2)c1 | 0.58 µM | IC50 (HepG2): ≥ 114 µM; Drug metabolism (Liver microsome): Not Active; IC50 (Bacillus subtilis [2]): 18.6 µM; IC50 [3]: 10.2 µM
Cc1ccnc(NC(=S)N2CC3CN(c4cccc(C(F)(F)F)c4)CC3C2)c1 (configuration not stated) | 0.73 µM | 
Cc1ccnc(NC(=S)N2CCC(Nc3cccc(C(F)(F)F)c3)CC2)c1 | 0.81 µM | IC50 (HepG2): ≥ 114 µM; IC50 (Bacillus subtilis [2]): 13.2 µM; IC50 [3]: 12.9 µM
Cc1ccnc(N(C)C(=S)N2CCN(c3cccc(C(F)(F)F)c3)CC2)c1 | ≥ 114 µM | 
FC(F)(F)c1cccc(N2CCN(C(=S)Nc3ccccn3)CC2)c1 | 0.91 µM | 
Cc1ccnc(NC(=S)NC2CCN(c3cccc(C(F)(F)F)c3)CC2)c1 | ≥ 114 µM | 
Cc1ccnc(NC(=S)NCCNc2cccc(C(F)(F)F)c2)c1 | ≥ 114 µM | 
Cc1cc(C)nc(NC(=S)N2CCN(c3nnc(C(F)(F)F)s3)CC2)c1 | 1.6 µM | 
Cc1cc(C)nc(N/C(=N/C#N)N2CCN(c3cccc(C(F)(F)F)c3)CC2)c1 | ≥ 114 µM | 
